Test results reported in ChEMBL document CHEMBL4028909, “Discovery of an Orally Bioavailable Benzofuran Analogue That Serves as a β-Amyloid Aggregation Inhibitor for the Potential Treatment of Alzheimer's Disease” (J Med Chem, 2018).
pIC50: −log10 of the molar value. Activity calls are given as the source filed them. The calls are words filed in the database; no cut-off is given here.

Experiments:
[1] = target: Amyloid-beta precursor protein (Homo sapiens) (UniProt P05067); experiment: Induction of HFIP-pretreated amyloid beta (1 to 42) (unknown origin) disaggregation at 3.1 to 50 uM after 1 hr by Thioflavin-T fluorescence assay relative to control
Amyloid-beta precursor protein (Homo sapiens), sequence (P05067 whole entry): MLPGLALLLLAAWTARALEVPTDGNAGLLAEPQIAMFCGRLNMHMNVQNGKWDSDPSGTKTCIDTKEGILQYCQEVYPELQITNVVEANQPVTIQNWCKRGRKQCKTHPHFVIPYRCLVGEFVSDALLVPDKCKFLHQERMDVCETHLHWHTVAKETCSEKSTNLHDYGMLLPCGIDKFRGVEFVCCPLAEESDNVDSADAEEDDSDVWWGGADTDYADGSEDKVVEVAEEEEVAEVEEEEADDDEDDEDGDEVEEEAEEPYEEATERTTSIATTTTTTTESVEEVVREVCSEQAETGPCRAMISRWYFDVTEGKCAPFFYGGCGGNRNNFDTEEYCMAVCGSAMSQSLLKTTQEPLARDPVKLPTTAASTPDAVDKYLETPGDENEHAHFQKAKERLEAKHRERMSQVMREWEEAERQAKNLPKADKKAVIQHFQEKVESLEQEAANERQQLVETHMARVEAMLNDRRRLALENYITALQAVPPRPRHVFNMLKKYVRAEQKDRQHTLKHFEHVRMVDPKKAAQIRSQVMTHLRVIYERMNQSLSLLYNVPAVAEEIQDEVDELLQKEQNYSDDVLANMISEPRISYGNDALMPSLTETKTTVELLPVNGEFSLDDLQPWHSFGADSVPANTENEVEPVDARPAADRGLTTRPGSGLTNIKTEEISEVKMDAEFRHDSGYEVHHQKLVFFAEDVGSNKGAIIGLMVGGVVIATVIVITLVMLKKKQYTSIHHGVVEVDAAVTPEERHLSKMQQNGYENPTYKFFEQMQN

[2] = target: Amyloid-beta precursor protein (Homo sapiens) (UniProt P05067); experiment: Inhibition of HFIP-pretreated amyloid beta (1 to 42) (unknown origin) aggregation after 1 hr by transmission electron microscopic method
[3] = test system: HT-22; experiment: Cytotoxicity against mouse HT22 cells assessed as effect on cell viability at 1.25 to 10 uM after 18 hrs by MTT assay; assay type: cell-based; conditions: ht-22, 18 h
How it was run: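 Mouse HT22 cells were treated with compound alone at the stated concentrations, without Aβ aggregates. Viability was read by MTT.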

[4] = test system: Mus musculus; experiment: Reversal of cognitive deficit in amyloid beta (1 to 42)-treated Alzheimer's disease ICR mouse model assessed as increase in step-through latency time administered orally for 3 consecutive days by passive avoidance test; assay type: functional
How it was run: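 Acute AD model: preformed Aβ aggregates injected into the brains of normal mice. Compound given orally for three consecutive days, then step-through passive avoidance was tested by a standard protocol. Read-out is step-through latency (sec), compared against control and vehicle groups.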

[5] = test system: Mus musculus; experiment: Reversal of cognitive deficit in double APP/PS1 transgenic Alzheimer's disease mouse model assessed as increase in spatial memory function by measuring spontaneous alternation at 30 mg/kg, po qd administered for 8 weeks by Y maze test (reference value: 52.64 +/- 4.15%); assay type: functional
How it was run: (§1)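 APP/PS1 double transgenic mice, 29 weeks old, dosed orally once daily at 30 or 100 mg/kg for eight weeks. Y-maze spontaneous alternation (%) was then measured against vehicle-treated mice, and mice were watched for apparent toxicity.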

[6] = test system: Mus musculus; experiment: Reversal of cognitive deficit in double APP/PS1 transgenic Alzheimer's disease mouse model assessed as increase in spatial memory function by measuring spontaneous alternation at 100 mg/kg, po qd administered for 8 weeks by Y maze test (reference value: 52.64 +/- 4.15%); assay type: functional; how it was run: as §1
[7] = test system: Mus musculus; experiment: Antiamyloidogenic activity in po dosed double APP/PS1 transgenic Alzheimer's disease mouse model assessed as decrease in amyloid beta (1 to 42) levels in brain administered as qd for 8 weeks by sandwich ELISA; assay type: functional, organism-based
How it was run: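 APP/PS1 mice, 29 weeks old, were dosed orally once daily for eight weeks at 30 or 100 mg/kg, with a vehicle group. Brain tissue was homogenized and amyloid fibrils were solubilized to monomers. Aβ1-40 and Aβ1-42 were then quantified by immunoassay with antibodies specific to monomeric Aβ.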

[8] = Terminal half life in mouse at 3 mg/kg, iv; assay type: ADME, organism-based; conditions: in vivo, read-out: beta t1/2 (converted)
How it was run: (§2)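 Mouse pharmacokinetics: single i.v. dose of 3 mg/kg, or oral doses of 3, 10 and 30 mg/kg. Plasma concentration–time curves gave T1/2 (terminal, hr), Tmax (hr), Cmax, AUC and bioavailability (%).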

[9] = Initial concentration in mouse at 3 mg/kg, iv; assay type: ADME, organism-based; conditions: in vivo
How it was run: (§3)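 Mice received a single dose of 3 mg/kg i.v. or 3, 10 or 30 mg/kg orally. Plasma concentration-time profiles were analysed for AUC from zero to infinity and to the last measured time (hr*ng/mL), Cmax (ng/mL, C0 after i.v.), Tmax and terminal half-life (hr), and oral bioavailability (%).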

[10] = Terminal half life in mouse at 10 mg/kg, po; assay type: ADME, organism-based; conditions: in vivo, read-out: beta t1/2 (converted); how it was run: as §2
[11] = Cmax in mouse at 10 mg/kg, po; assay type: ADME, organism-based; parameters: dose 10 mg/kg, route oral; conditions: in vivo; how it was run: as §3
[12] = AUC (infinity) in mouse at 10 mg/kg, po; assay type: ADME, organism-based; parameters: dose 10 mg/kg, time infinity, route oral; conditions: in vivo; how it was run: as §3
[13] = AUClast in mouse at 30 mg/kg, po; assay type: ADME, organism-based; parameters: dose 30 mg/kg, time 0 - last, route oral; conditions: in vivo; how it was run: as §3
[14] = Clearance in iv dosed monkey; assay type: ADME, organism-based, Macaca mulatta; conditions: rhesus monkey, in vivo
[15] = Half life in po dosed dog; assay type: ADME, organism-based, Canis lupus familiaris; conditions: in vivo
[16] = AUC in po dosed rat; assay type: ADME, organism-based; conditions: in vivo
[17] = AUC in po dosed dog; assay type: ADME, organism-based, Canis lupus familiaris; conditions: in vivo
[18] = Oral bioavailability in dog; assay type: ADME, organism-based, Canis lupus familiaris; conditions: in vivo
[19] = Ratio of AUC in ICR mouse brain to AUC in ICR mouse plasma at 10 mg/kg, po measured at 3 hrs; assay type: ADME, organism-based; conditions: read-out: Ratio AUC
How it was run: (§4)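 ICR mice (n=3) given a single oral dose of 10 mg/kg. Brain and plasma were sampled over nine hours, at 0.333, 1, 3, 6 and 9 h. Kp was calculated as AUC_brain/AUC_plasma.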

[20] = Ratio of AUC in ICR mouse brain to AUC in ICR mouse plasma at 10 mg/kg, po measured at 6 hrs; assay type: ADME, organism-based; conditions: read-out: Ratio AUC; how it was run: as §4
[21] = Ratio of AUC in ICR mouse brain to AUC in ICR mouse plasma at 10 mg/kg, po measured at 9 hrs; assay type: ADME, organism-based; conditions: read-out: Ratio AUC; how it was run: as §4
[22] = target: T1, Cytochrome P450 2C8 (Homo sapiens, UniProt P10632); experiment: Inhibition of CYP2C8 in human liver microsomes preincubated for 5 mins followed by addition of NADPH generating system measured after 20 mins by LC-MS/MS analysis; assay type: ADME
T1 sequence (P10632 whole entry): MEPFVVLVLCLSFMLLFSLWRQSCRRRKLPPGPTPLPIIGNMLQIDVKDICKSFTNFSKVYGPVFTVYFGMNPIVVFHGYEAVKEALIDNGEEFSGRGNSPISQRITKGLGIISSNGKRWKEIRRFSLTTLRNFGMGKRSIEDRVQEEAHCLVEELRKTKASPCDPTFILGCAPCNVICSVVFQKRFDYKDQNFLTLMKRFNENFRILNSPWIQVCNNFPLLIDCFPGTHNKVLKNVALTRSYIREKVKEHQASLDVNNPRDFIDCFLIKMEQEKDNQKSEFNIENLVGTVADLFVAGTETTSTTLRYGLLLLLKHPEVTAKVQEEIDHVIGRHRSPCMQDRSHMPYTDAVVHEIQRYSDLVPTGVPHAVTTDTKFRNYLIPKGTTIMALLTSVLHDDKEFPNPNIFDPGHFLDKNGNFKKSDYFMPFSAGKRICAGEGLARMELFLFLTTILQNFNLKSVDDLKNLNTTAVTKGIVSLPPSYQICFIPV
How it was run: (§5)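 Inhibition of each CYP isozyme (1A2, 2A6, 2C8, 2C9, 2C19, 2D6, 3A4) was measured in human liver microsomes. IC50 values were reported in μM.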

[23] = target: Cytochrome P450 2C9 (Homo sapiens, UniProt P11712); experiment: Inhibition of CYP2C9 in human liver microsomes preincubated for 5 mins followed by addition of NADPH generating system measured after 20 mins by LC-MS/MS analysis; assay type: ADME; how it was run: as §5
Cytochrome P450 2C9, sequence (P11712 whole entry): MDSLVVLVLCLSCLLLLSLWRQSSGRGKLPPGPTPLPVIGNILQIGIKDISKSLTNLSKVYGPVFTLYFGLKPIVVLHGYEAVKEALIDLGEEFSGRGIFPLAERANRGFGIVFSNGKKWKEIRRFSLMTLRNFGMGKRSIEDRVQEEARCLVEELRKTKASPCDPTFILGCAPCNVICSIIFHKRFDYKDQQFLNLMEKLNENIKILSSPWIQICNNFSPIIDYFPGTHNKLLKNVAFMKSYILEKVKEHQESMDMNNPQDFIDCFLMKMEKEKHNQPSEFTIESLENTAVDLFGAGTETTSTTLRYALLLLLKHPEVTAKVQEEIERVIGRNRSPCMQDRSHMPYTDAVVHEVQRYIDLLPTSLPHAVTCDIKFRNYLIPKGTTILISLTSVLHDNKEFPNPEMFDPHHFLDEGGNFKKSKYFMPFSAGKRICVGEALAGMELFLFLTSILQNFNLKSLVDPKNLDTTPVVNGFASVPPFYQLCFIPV

[24] = target: Cytochrome P450 2C19 (Homo sapiens, UniProt P33261); experiment: Inhibition of CYP2C19 in human liver microsomes preincubated for 5 mins followed by addition of NADPH generating system measured after 20 mins by LC-MS/MS analysis; assay type: ADME; how it was run: as §5
Cytochrome P450 2C19, sequence (P33261 whole entry): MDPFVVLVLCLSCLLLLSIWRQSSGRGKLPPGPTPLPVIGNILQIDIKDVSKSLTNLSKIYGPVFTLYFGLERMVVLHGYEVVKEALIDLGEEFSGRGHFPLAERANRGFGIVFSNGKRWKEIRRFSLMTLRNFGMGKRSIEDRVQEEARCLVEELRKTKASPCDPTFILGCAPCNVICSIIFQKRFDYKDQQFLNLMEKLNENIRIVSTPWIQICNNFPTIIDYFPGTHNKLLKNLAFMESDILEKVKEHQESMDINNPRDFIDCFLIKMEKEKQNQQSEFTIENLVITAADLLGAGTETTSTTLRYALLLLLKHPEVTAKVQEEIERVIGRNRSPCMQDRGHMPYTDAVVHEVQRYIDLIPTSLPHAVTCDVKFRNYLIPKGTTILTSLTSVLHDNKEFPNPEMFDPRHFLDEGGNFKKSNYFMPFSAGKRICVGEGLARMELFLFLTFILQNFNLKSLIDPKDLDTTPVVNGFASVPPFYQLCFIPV

[25] = target: Cytochrome P450 2D6 (Homo sapiens, UniProt P10635); experiment: Inhibition of CYP2D6 in human liver microsomes preincubated for 5 mins followed by addition of NADPH generating system measured after 20 mins by LC-MS/MS analysis; assay type: ADME; how it was run: as §5
Cytochrome P450 2D6, sequence (P10635 whole entry): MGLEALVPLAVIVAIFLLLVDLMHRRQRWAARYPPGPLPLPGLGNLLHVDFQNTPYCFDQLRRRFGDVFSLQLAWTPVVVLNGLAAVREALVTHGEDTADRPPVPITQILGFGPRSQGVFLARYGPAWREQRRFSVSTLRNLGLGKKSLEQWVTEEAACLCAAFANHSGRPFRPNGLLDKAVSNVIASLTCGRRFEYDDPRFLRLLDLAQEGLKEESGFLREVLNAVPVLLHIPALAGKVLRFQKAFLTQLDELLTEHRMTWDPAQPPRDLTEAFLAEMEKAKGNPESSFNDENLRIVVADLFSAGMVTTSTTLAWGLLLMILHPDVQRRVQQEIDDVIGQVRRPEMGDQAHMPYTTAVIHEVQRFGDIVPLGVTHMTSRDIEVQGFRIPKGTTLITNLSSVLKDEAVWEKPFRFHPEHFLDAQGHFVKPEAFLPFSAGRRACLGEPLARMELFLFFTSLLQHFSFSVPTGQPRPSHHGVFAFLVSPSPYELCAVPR

[26] = Half-life in po dosed dog; conditions: in vivo
[27] = Half-life in po dosed monkey; conditions: rhesus monkey, in vivo
[28] = Half-life in po dosed ICR mouse; conditions: in vivo

Activity [1]: 40% | inhibition [2]: Active | half-life [8]: 1.4 h | C0 [9]: 4870 ng/mL | half-life [10]: 1.6 h | Cmax [11]: 660 ng/mL | AUC(0-inf) [12]: 2290 ng·h/mL | AUC(0-t) [13]: 10400 ng·h/mL | clearance [14]: 7 mL/min/kg | half-life [15]: 1.4 h | AUC [16]: 4200 ng·h/mL | AUC [17]: 4190 ng·h/mL | bioavailability [18]: 25% | Kp at 3 h [19]: 1.2 | Kp at 6 h [20]: 1.2 | Kp at 9 h [21]: 1.4 | pIC50 [22]: 4.50 | pIC50 [23]: < 4.30 | pIC50 [24]: < 4.30 | pIC50 [25]: < 4.30 | t1/2 [26]: 1.4 h | t1/2 [27]: 12.9 h | t1/2 [28]: 5.87 h
SMILES: COCCCc1ccc2oc(-c3ccc(OC)c(OC)c3)cc2c1
Activity [3]: Non-Toxic | Activity [4]: Dose-dependent effect | ED50 ([4]; po): 0.19 mg/kg | Activity [5]: 63.73% | Activity [6]: 63.93% | Activity [7]: Dose-dependent effect
